Assay results: ChEMBL document CHEMBL1155847, “Novel indoline-based acyl-CoA:cholesterol acyltransferase inhibitor with antiperoxidative activity: improvement of physicochemical properties and biological activities by introduction of carboxylic acid” (J Med Chem, 2008)

How the values were obtained:
[1] = molecular target: T1, Sterol O-acyltransferase 1 (Homo sapiens, UniProt P35610); assay: Inhibition of ACAT-mediated esterified cholesterol accumulation in human THP1 cells exposed to acetyl-LDL during differentiation assessed as effect on foam cell formation; assay type: cell-based, THP-1
T1 sequence (P35610 whole entry): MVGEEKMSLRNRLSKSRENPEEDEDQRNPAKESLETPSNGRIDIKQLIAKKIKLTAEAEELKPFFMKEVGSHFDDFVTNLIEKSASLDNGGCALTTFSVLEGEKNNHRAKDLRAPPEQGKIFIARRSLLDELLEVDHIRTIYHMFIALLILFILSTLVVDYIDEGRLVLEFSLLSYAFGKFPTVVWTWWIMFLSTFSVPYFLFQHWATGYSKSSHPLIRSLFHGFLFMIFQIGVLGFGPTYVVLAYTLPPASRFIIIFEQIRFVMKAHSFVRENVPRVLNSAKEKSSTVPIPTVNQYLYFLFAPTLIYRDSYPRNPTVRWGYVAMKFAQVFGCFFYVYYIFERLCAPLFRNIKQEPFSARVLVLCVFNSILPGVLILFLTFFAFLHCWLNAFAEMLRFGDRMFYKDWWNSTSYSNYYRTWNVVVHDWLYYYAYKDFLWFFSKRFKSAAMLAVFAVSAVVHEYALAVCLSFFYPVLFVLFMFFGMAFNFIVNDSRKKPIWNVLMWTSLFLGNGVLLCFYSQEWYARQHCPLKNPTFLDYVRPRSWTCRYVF

[2] = molecular target: T2, Acyl-CoA:cholesterol acyltransferase (Oryctolagus cuniculus, UniProt Q95214); assay: Inhibition of normocholesterolemic rabbit liver ACAT
T2 sequence (Q95214 whole entry): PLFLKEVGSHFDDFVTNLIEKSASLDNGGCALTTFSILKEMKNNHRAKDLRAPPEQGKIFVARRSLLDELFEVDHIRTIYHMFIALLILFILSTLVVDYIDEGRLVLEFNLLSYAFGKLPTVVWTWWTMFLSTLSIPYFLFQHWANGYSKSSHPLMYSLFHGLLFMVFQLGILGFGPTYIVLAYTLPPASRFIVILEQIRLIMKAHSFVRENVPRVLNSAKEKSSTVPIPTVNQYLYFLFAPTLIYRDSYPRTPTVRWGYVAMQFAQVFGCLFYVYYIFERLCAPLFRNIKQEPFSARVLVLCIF
Outline: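 Liver from normocholesterolemic male Japanese White rabbits homogenized in sucrose/phosphate/EDTA/dithioerythritol buffer pH 7.4. Microsomes collected by 12000g then 105000g spins. Then 30 nmol [1-¹⁴C]oleoyl-CoA added, 20 min at 37 °C. Cholesteryl ester extracted and separated by TLC.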

[3] = Distribution coefficient, log D at pH 7.0; assay type: physicochemical; settings: octanol/water
Outline: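 5 mg of compound in 5 mL octanol shaken 30 min at room temperature with 5 mL 1/15 M potassium phosphate buffer pH 7.0, then centrifuged. Both phases quantified by HPLC. log D taken as log of the octanol/buffer concentration ratio.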

[4] = Solubility in water at pH 7.0; assay type: physicochemical
Outline: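 6 mg of compound shaken 30 min at room temperature in 3 mL 1/15 M potassium phosphate buffer pH 7.0, centrifuged and filtered (0.45 µm). Filtrate concentration by HPLC.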

Brain = assay: Antiperoxidative activity in Sprague-Dawley rat brain assessed as inhibition of malonaldehyde level; assay type: functional, tissue-based
Outline: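 Cerebral cortex from male SD rats (6 weeks) homogenized in ice-cold 50 mM PBS pH 7.4, spun 1300g. Supernatant incubated 37 °C, 30 min with vehicle or compound. Stopped with 20% TCA; thiobarbituric acid reaction at 100 °C, 15 min; MDA read at 532 nm, less pre-assay MDA. Duplicate assay, n = 2.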

[5] = AUC in Sprague-Dawley rat at 10 mg/kg, po; assay type: ADME, organism-based; design: dose 10 mg/kg, route oral; settings: plasma
Outline: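 Male SD rats, 6-7 weeks, fasted overnight, n = 3; single oral 10 mg/kg dose suspended in 5% arabic gum. Jugular-vein heparinized blood at 0.5, 1, 3, 5, 8, 24 h; plasma free-form compound by HPLC. AUC taken over 24 h.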

Row | SMILES | logD [3] | solubility [4] [µg/mL] | other results
1 | CC(C)c1cc(C(C)C)c(CC(=O)NS(=O)(=O)Oc2c(C(C)C)cccc2C(C)C)c(C(C)C)c1 [AVASIMIBE] | – | – | IC50 [1]: 1500 nM; IC50 [2]: 7.6 µM
2 | CCCCCCCCN1CC(CCC(=O)O)c2c(C)cc(C)c(NC(=O)C(C)(C)C)c21.Cl (stereo not given) | 3.5 | 355 | –
3 | CCCCCCCCN1CCc2c(C)cc(C)c(NC(=O)C(C)(C)C)c21 | – | – | IC50 (Brain): 3.1 µM; AUC [5]: 200 ng·h/mL
4 | Cc1cc(C)c(NC(=O)C(C)(C)C)c2c1CCN2CCCCCCCCCC(=O)O.Cl | 2.8 | 732 | –
5 | CCCCCCCCN1CCc2c(C)c(CN)c(C)c(NC(=O)C(C)(C)C)c21.Cl.Cl | 2.3 | 857 | –
6 | CCCCCCCCN1CCc2c(C)c(CN)c(C)c(NC(=O)C(C)(C)C)c21 | – | – | IC50 (Brain): 4.2 µM
7 | CCCCCCCCN1CCc2c(C)c(CC(=O)O)c(C)c(NC(=O)C(C)(C)C)c21.CCCCCCCCN1CCc2c(C)c(CC(=O)O)c(C)c(NC(=O)C(C)(C)C)c21.O=S(=O)(O)O [PACTIMIBE SULFATE] | 2.9 | 1450 | –
8 | CCCCCCCCN1CCc2c(C)cc(C)c(NC(=O)C(C)(C)CCC(=O)O)c21.Cl | 3 | 401 | –
